Source: PubChem BioAssay
This is a sample that favours compounds with a hit; in the whole collection about 3.7% have one here.
hERG protect: hERG (human) protection from proarrhythmic block; activation (rescue from dofetilide block), less the hit threshold, % at 10 µM; 310,000 tested, 0.51% active; CHO-hERG, FluxOR thallium flux, dofetilide IC70 present; Q12809;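 active means activation above the mean of controls blocked by dofetilide plus 5 SD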;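 further: thallium influx through hERG after potassium depolarization seen as dye fluorescence rise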
Target sequence (Q12809 whole entry, looked up): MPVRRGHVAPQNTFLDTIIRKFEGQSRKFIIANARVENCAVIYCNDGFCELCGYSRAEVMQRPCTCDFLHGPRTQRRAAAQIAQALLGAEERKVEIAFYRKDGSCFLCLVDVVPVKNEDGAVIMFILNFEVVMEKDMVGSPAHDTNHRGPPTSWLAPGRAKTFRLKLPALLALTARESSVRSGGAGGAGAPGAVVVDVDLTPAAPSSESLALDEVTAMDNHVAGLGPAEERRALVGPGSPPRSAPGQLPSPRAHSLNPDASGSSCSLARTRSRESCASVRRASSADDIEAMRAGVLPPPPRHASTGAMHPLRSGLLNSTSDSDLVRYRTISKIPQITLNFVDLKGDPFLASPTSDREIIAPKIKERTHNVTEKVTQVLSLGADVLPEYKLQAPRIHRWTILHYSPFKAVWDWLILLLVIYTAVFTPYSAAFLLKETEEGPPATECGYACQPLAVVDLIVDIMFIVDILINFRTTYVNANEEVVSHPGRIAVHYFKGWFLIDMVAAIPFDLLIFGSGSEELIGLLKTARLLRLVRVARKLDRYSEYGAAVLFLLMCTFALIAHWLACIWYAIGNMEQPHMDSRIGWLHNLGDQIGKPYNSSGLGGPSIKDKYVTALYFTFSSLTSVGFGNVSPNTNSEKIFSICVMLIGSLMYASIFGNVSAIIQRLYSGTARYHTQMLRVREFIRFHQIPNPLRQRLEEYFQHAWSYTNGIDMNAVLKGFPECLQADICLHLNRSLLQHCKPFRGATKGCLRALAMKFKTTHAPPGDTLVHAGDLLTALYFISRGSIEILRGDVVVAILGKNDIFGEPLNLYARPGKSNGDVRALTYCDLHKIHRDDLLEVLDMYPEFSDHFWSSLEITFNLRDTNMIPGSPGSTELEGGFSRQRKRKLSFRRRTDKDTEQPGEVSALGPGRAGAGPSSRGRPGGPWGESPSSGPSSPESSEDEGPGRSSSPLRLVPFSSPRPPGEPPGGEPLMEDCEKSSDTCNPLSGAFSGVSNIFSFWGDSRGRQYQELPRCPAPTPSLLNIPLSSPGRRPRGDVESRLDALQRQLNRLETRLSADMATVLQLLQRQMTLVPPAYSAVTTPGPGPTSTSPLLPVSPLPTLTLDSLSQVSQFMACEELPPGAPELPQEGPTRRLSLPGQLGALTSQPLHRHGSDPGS
KCNQ1 act: human KCNQ1 channel potentiation or activation. P51787. CHO-K1 KCNQ1, thallium flux FluxOR fluorescence; stronger effect = higher value. B-score at 10 µM. 310,000 tested, 0.35% active;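 active means fluorescence ratio B-score, a plate-corrected score, at least three library SD, with initial intensity B-score within 5 SD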
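Test system: CHO-K1 cells stably expressing KCNQ1 / Medium: assay buffer / Also added: depolarizing K+/Tl+ stimulus, K2SO4 and Tl2SO4 each 12.5 mM in 5x stock / Incubation: 90 min dye loading and 20 min compound exposure, both at room temperature / Signal: thallium influx via FluxOR fluorescence, kinetic imaging / Evaluation: B score of baseline-normalized fluorescence ratio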
KCNK3 block: human KCNK3 channel inhibition, primary screen; O14649; CHO-KCNK3 thallium flux, FluxOR fluorescence; stronger effect = lower value; B-score at 10 µM; 340,000 tested, 0.84% active; AID 602410;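 active means B-score under library mean minus 4 SD, starting fluorescence ratio at most library mean plus 5 SD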;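 further: more negative B-score means stronger inhibition of thallium flux through KCNK3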
KCNK9 inh: human KCNK9 channel inhibition; B-score at 10 µM; HEK293 KCNK9, FluxOR thallium flux fluorescence; stronger effect = lower value; AID 488922; Q9NPC2; 310,000 tested, 1.2% active;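 active means ratio B-score over 3 SD below the library mean, with starting fluorescence within 5 SD of its mean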;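 further: negative B-score means less thallium flux so channel inhibition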
KCNQ1 inh: inhibitors of human KCNQ1 potassium channel. P51787. CHO-K1 KCNQ1, FluxOR thallium flux fluorescence; stronger effect = higher value. B-score at 10 µM. 310,000 tested, 1.3% active;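 active means compounds whose thallium flux B-score, printed positive for inhibition, exceeds three library SD while starting fluorescence stays within three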;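 further: channel opened by potassium depolarization with thallium stimulus after 20 min compound exposure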
Kir21 block: Kir2.1 (mouse) channel inhibition; 310,000 tested, 0.85% active; HEK293-Kir2.1, FluxOR thallium flux fluorescence; stronger effect = lower value; B-score at 10 µM;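 active means fluorescence ratio B-score at or below minus 3 SD of library scores, with starting-brightness B-score within 2 SD, cut at about -4.2 in these data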;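 further: channel flux triggered by added potassium and thallium sulfate stimulus; B-score of peak minus minimum fluorescence over baseline after thallium stimulus; more negative B-score means stronger Kir2.1 block with less thallium influx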
The depositor's hits bear a star; i = inactive; . = not tested or not shown.

SMILES	hERG protect	KCNQ1 act	KCNK3 block	KCNK9 inh	KCNQ1 inh	Kir21 block
CCCCCCOc1ccc(/C(C)=N/NC2=NCCN2)cc1	-32.2	i	i	i	13*	0.71
COc1ccc(S(=O)(=O)Cc2ccc(C(=O)N3CCN(c4cc(Cl)ccc4C)CC3)o2)cc1	-5.1	i	i	i	6*	-0.33
CC(C)C(NC(=O)c1ccc(F)cc1)C(=O)N1CCOCC1 (stereo unspecified)	.	.	i	.	.	.
ON/C=N/C(=S)Nc1ncc(C(F)(F)F)cc1Cl	14.0*	20*	i	i	i	-1.35
COc1ccc(NC(=O)C(c2ccc(OC)cc2)N(Cc2ccco2)C(=O)CC2NC(=O)NC2=O)cc1 (stereo unspecified)	-0.7	i	i	i	i	0.04
COc1cccc(C(=O)Nc2ccc(-c3nnc(-c4ccco4)o3)cc2)c1	-5.7	i	i	i	i	-0.24
CC(C)(C)C(=O)NC(=S)NNC(=O)C(c1ccccc1)c1ccccc1	-8.3	31*	i	i	i	-1.35
CCn1nc([N+](=O)[O-])c(C(C#N)c2nc3ccccc3n2C)c(Cl)c1=O (stereo unspecified)	-3.0	i	i	i	i	-1.9
COC(=O)C1=NN(C(=O)c2ccc(Cl)cc2)C(O)(c2ccccc2)C1 (stereo unspecified)	38.5*	39*	i	i	i	-0.5
CCCn1c(O)c(N=NC(=O)c2ccco2)c2ccccc21	59.7*	i	i	i	i	0.2
O=C(N/N=C/c1ccc(Sc2ccccn2)o1)c1cc2ccccc2cc1O	1.1	18*	i	i	i	1.74
O=C(Nc1ccnn1C1CCN(C2CCOCC2)CC1)c1cccc(F)c1	-5.8	i	i	i	i	-0.55
CCCCn1c(SCC(=O)Nc2cc(C)on2)nc2ccsc2c1=O	-7.4	i	i	i	i	-0.36
CNC(=O)c1nnsc1S(=O)(=O)c1ccc(Cl)cc1	-15.3	i	i	i	i	-8.65*
O=C(/C=C/c1cccc(Cl)c1)N1CCC(Cc2ccccc2)CC1	-9.5	i	i	i	8*	-0.15
Cc1ccc(NC(=O)CSCC(=O)Nc2cc(Cl)ccc2N2CCN(C)CC2)cc1	-10.3	i	i	i	i	-5.25*
COc1ccccc1Nc1nc(NCC2CCCO2)c2ccccc2n1 (stereo unspecified)	-19.2	i	i	i	i	-11.6*
Cc1ccc(Nc2cc(C)nc3ccc(C)cc23)cc1	-13.5	i	i	i	i	-6.74*
NC(=O)c1cc(S(=O)(=O)N2CCN(c3ccc([N+](=O)[O-])cc3)CC2)cs1	-9.5	i	i	i	7*	-1.63
Clc1ccccc1CSc1nnc(-c2cccnc2)n1Cc1ccco1	-14.6	i	i	i	i	-4.44*
COC(=O)c1ccc(C(C(=O)NC2CCCCC2)N(C(=O)Cc2cccs2)C2CC2)cc1 (stereo unspecified)	-5.5	i	i	i	6*	0.23
CCOC(=O)c1cc2c(=O)n3ccccc3nc2n(Cc2ccco2)c1=NC(=O)c1cccnc1	-22.7	i	i	i	7*	-4.31
O=C(Cc1ccc(Cl)c(Cl)c1)Nc1ccccc1N1CCCC1	-0.8	i	i	i	i	-0.2
COc1ccccc1NC(=O)CN1CCN(CC(=O)Nc2ccccc2F)CC1	.	.	i	.	.	.
O=C(CN1C(=O)c2cccnc2Oc2ccc(Cl)cc21)NCCCc1ccccc1	-10.4	i	i	i	i	0.15
SMILES	hERG protect	KCNQ1 act	KCNK3 block	KCNK9 inh	KCNQ1 inh	Kir21 block
O=C(COC(=O)/C=C/c1cccc(C(F)(F)F)c1)NC1CCCCCC1	.	.	i	.	.	.
CCCOc1ccc(/C(O)=C2/C(=O)C(=O)N(CCCn3ccnc3)C2c2ccco2)cc1 (stereo unspecified)	6.8*	i	i	i	i	0.84
Cc1nnnn1/C(=C\c1ccccc1)C(=O)OCC(=O)Nc1ccc(Cl)cc1F	-12.9	7*	i	i	i	-7.29*
COc1cc(CNCCc2ccccc2)ccc1OCc1ccc(Cl)nc1	-10.9	i	i	i	i	-6.4*
COc1ccc(Nc2nc(N)nc(CN3CCC(Cc4ccccc4)CC3)n2)cc1	-26.6	i	i	i	i	-4.44*
CCOC(=O)c1cccc(C2=CC(=O)C[C@H](c3ccc(Cl)cc3)C2)c1	.	.	i	.	.	.
Cc1nnc(-c2ccc(Cl)cc2)[nH]c1=O	-4.5	i	i	i	i	-0.08
COc1cccc(CC(=O)OC(C)C(=O)Nc2ncc(Cl)cc2Cl)c1 (stereo unspecified)	-10.7	i	i	i	i	-4.46*
O=C(Nc1ccc(Oc2cccnc2)cc1)C1CCN(Cc2ccccc2)CC1	-5.6	i	i	i	i	-3.45
CCc1nc(N2CCCCC2)c2oc3ccccc3c2n1	-5.8	i	i	i	i	-0.01
CC(=O)c1c(C)nn(-c2ccccc2)c1C	-10.5	i	i	i	i	-0.64
O=c1c(C(c2ccc(O)cc2)c2c(O)nc3n(c2=O)CCS3)c(O)nc2n1CCS2	6.7*	i	i	i	i	0.25
C=CCN([C@@H](CC(C)C)C(=O)OC)S(=O)(=O)N(CC=C)[C@@H](CC(C)C)C(=O)OC	.	.	i	.	.	.
O=C(NCc1cccnc1)Nc1cccc(F)c1	-8.2	i	i	-7.75*	i	0.84
Cc1ccc(C)c(Nc2nc3ccccc3n3cnnc23)c1	-2.7	i	i	i	i	1.1
Cc1[nH][nH]c(=O)c1C(c1ccc(-c2ccc(F)cc2)o1)c1c(C)[nH][nH]c1=O	-14.8	9*	i	i	i	-5.32*
CC[C@@H](C(=O)[C@@H](C)[C@@H](O)[C@H](C)CCc1ccc(C)c(O)c1C(=O)O)[C@H]1O[C@](CC)([C@H]2CC[C@](O)(CC)[C@H](C)O2)C[C@@H]1C	64.6*	76*	i	i	i	-1.35
COc1cc(C(=O)O)ccc1OCc1ccncc1	0.6	i	i	i	i	-0.18
COc1cc(CNCc2ccccc2Cl)ccc1OCC(=O)NC1CCCCC1	-5.5	i	i	i	i	-4.74*
Cc1ccc(-c2[nH]nc3c2C(c2cccnc2)C(C#N)=C(N)O3)cc1 (stereo unspecified)	5.0*	i	i	i	i	0.61
CCOC(=O)C1CCN(C(=O)Nc2cccc(Cl)c2)CC1	-9.5	i	i	i	i	1.64
